# Source: PubChem BioAssay (several laboratories)
# Rows were chosen to be rich in hits. Some 1.3% of all compounds tested hit in one or more screens of this group.
# G6PDH CS: L. mesenteroides G6PDH inhibitors, counter-screen for G6PDH-coupled screening assays, biochemical, Leuconostoc mesenteroides enzyme | glucose-6-phosphate dehydrogenase [Leuconostoc mesenteroides] | Purified L. mesenteroides G6PDH, diaphorase/resazurin coupled fluorescence, 45 min | inhibition, % at 5 µM | 0.12% of 200,000 active | AID 1020, 2008; in the data active = inhibition above about 50%
# HKDC1 inh: HKDC1 hexokinase inhibitors, primary screen, biochemical, fluorescence, uHTS; 0.16% of 340,000 active; inhibition, % at 20 µM; AID 493160, 2011; recombinant HKDC1, G6PDH/diaphorase resazurin coupled fluorescence;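 active = inhibition above about 35% when tested at 20 µM, limit read from the data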;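 note: plate controls were DMSO wells with enzyme for no effect and DMSO wells lacking enzyme for full effect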
# Target sequence (Q2TB90 whole entry, looked up): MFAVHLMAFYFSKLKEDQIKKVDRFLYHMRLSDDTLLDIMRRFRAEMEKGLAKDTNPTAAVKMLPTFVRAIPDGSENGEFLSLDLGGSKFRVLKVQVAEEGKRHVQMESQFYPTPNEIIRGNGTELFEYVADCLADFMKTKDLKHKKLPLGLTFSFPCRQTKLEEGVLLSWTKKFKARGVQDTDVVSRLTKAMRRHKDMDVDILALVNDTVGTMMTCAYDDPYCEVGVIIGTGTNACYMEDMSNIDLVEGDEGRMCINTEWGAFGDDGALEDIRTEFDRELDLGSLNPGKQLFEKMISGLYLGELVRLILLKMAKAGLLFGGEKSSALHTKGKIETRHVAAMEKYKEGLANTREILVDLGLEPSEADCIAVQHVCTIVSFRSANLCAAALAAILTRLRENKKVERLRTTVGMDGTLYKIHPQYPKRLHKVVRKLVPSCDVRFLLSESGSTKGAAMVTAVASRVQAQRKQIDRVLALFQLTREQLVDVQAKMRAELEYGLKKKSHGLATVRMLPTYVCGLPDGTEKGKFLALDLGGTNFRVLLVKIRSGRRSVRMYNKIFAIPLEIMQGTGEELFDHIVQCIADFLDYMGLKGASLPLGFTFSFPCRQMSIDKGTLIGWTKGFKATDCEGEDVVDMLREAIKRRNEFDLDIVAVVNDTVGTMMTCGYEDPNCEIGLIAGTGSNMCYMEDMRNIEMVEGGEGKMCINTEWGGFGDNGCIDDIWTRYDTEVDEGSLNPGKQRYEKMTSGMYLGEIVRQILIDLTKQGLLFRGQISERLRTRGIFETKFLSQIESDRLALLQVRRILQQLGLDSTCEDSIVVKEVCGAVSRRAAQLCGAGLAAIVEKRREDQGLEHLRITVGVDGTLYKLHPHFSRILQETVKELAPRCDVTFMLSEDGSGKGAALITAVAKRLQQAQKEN
#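 Material – in-house recombinant HK5 (HKDC1) enzyme · Quantity – HKDC1 at 5 µg/mL · Buffer or medium – pH 8.0 Tris buffer with 10 mM MgCl2 · Reagent – glucose with 1 mM ATP · Dosing – single 20 µM dose · Times – reaction time 90 min, room temperature, protected from light · Technique – resorufin fluorescence at 613 nm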
# Diaphorase inh: diaphorase inhibitors and chemical oxidizers, primary screen, counter-screen for diaphorase-coupled primary assays, biochemical, uHTS, resorufin fluorescence. 0.69% of 190,000 active. AID 1217, 2008. inhibition, % at 20 µM. diaphorase resazurin-to-resorufin fluorescence, NADH, 16 min; bacterial (C. kluyveri) enzyme, not human;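 active = primary screen inhibition at 20 µM above a set limit, cut at about 50% in these data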;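 note: plate controls were DMSO with full reaction for no effect and wells lacking NADH for full effect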
#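 Assay system: diaphorase enzyme from Clostridium kluyveri. Quantity: enzyme working solution with 0.14 U/mL diaphorase. Schedule: reaction incubation of 16 min at room temperature. Technique: resorufin fluorescence, excitation 544 nm, emission 590 nm. Controls: No-NADH positive control and DMSO neutral control.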
# Tb hexokinase: Trypanosoma brucei hexokinase 1 inhibitors, primary screen, biochemical, G6PDH-coupled NADH absorbance, MLSCN library. hexokinase 1 [Trypanosoma brucei]. 0.11% of 220,000 active. inhibition, % at 10 µM. recombinant TbHK1, G6PDH-coupled NADH A340;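 active = inhibition of 50% or more in the single-dose primary screen; inactive = inhibition below 50%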
# PfG6PD inh: PfG6PD enzyme inhibitors, primary screen, biochemical, fluorescence intensity, uHTS | glucose-6-phosphate dehydrogenase-6-phosphogluconolactonase (Plasmodium falciparum 3D7) | PfGluPho enzyme, NADPH resazurin-diaphorase fluorescence | inhibition, % at 20 µM | 0.78% of 350,000 active;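 active = inhibition reaching at least a set limit at 20 µM in the primary screen, cut at about 59% in these data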;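 note: 0% = DMSO wells with substrate and 100% = DMSO wells lacking glucose-6-phosphate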
# PfG6PD confirm: PfG6PD inhibitors, hit retest, confirmation, biochemical, fluorescence intensity, single concentration | shares compounds with PfG6PD inh | recombinant PfGluPho, NADPH-diaphorase-resazurin fluorescence | inhibition, % at 20 µM | 34% of 2,400 active | AID 504753, 2011;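 active = inhibition of at least 50% at 20 µM in any single replicate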;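 note: 0% = DMSO with substrate and 100% = DMSO lacking glucose-6-phosphate substrate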
# Diaphorase 10uM: diaphorase inhibitors and chemical oxidizers, confirmation, counter-screen for P. falciparum G6PD inhibitor project, biochemical, fluorescence intensity, 10 µM NADPH; 39% of 820 active; diaphorase-coupled resazurin reduction, NADPH 10 uM; inhibition, % at 20 µM; shares compounds with PfG6PD inh; AID 504862, 2011;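 active = average inhibition reaching 50% or more with the compound at 20 µM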;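 note: resorufin red fluorescence formed as diaphorase reduces resazurin using NADPH; 0% = DMSO with enzyme and 100% = DMSO without enzyme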
# Diaphorase 30uM: diaphorase inhibitors and chemical oxidizers, confirmation, counter-screen for P. falciparum G6PD inhibitor project, biochemical, fluorescence intensity, 30 µM NADPH; Diaphorase/resazurin coupled assay, resorufin fluorescence; inhibition, % at 20 µM; shares compounds with PfG6PD inh; 29% of 820 active; AID 504863, 2011;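 active = inhibition averaging 50% or more, tested at 20 µM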;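 note: 0% = DMSO with enzyme and 100% = DMSO wells lacking diaphorase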
# * marks the source's active call; other numbers are inactive results; · = not tested or not shown.
SMILES,G6PDH CS,HKDC1 inh,Diaphorase inh,Tb hexokinase,PfG6PD inh,PfG6PD confirm,others
COc1cccc(C2(c3cccc(OC)c3)CC2C(=O)Nc2ccc(F)cc2)c1 (centres undefined),3,-6,19,-3,115*,57*,Diaphorase 10uM=56*;Diaphorase 30uM=37
COc1nnc(-c2ccc(N3CCOCC3)c(NC(=O)C3CCCCC3)c2)c2ccccc12,-4,8,17,-3,0,·,
C=CCn1cc(C(=O)NCCCOC)c(=O)c2cc(S(=O)(=O)N3CCC(C)CC3)ccc21,·,-2,·,·,15,·,
CC(C)CSc1nc2c(c(=O)[nH]c(=O)n2C)n1CC(O)COc1cccc2ccccc12 (centres undefined),3,10,13,-2,64*,29,
Cc1nc2c3cc(F)ccc3n(Cc3ccccc3F)c2s1,0,-3,9,0,-1,·,
COc1ccccc1CN1CC(C(=O)NCCn2nc(C)cc2C)CCC1=O (centres undefined),·,0,·,·,-6,·,
Cn1c2ccccc2c(=O)c2ccc(C#Cc3ccc(N)cc3)cc21,·,2,·,·,5,·,
O=S(=O)(Nc1ccccc1N1CCCCC1)c1ccc(Cl)s1,6,2,18,8,86*,22,
CC(=O)Nc1ccc(S(=O)(=O)NNC(=O)c2ccc([N+](=O)[O-])cc2)cc1,·,-2,·,·,-6,·,
CCOc1ccc(NS(=O)(=O)c2ccc(NC(=O)c3ccccc3C(=O)O)cc2)cc1,·,-3,·,·,-24,·,
COc1ccccc1C(c1nnnn1C(C)C)N1CCN(C(=O)c2ccco2)CC1 (centres undefined),·,-6,·,·,-8,·,
O=C(NC1CCCCC1)C(=S)NCCc1ccccc1,5,-4,3,3,65*,4,
Cc1cc(C)c2c(n1)SCC(=O)N2CC(=O)Nc1cccc(Cl)c1,·,-3,·,·,1,·,
O=C(NNc1ccc([N+](=O)[O-])cc1)Nc1ccccc1,·,-2,·,·,74*,0,
Cc1cc(C)cc(-n2ncc3c2CCCC3NC(=O)C2CCC2)c1 (centres undefined),·,-3,·,·,13,·,
COCC(=O)Nc1nnc(COc2ccc(Cl)cc2)s1,-1,-6,-6,4,-14,·,
CC(=O)N1CCN(c2ccc(NC(=S)NC(=O)COc3ccc(C(C)(C)C)cc3)cc2)CC1,14,-9,15,16,-6,·,
CN(CCO)c1cc(Sc2nc3ccccc3s2)c2nonc2c1[N+](=O)[O-],5,4,2,4,88*,70*,Diaphorase 10uM=4;Diaphorase 30uM=-12
CN(C)c1ccc(C(=S)N2CCN(c3ccc([N+](=O)[O-])cc3)CC2)cc1,·,-7,·,-18,60*,31,
CCNc1cc(S(=O)(=O)C(F)(F)F)ccc1N,4,9,10,-10,72*,42,
Cc1cc(NC(=O)CN2C(=O)NC3(CCCCCC3)C2=O)no1,·,-9,·,-3,-12,·,
Cc1cc(=O)n2c(-c3ccc(Cl)cc3)csc2n1,·,1,·,-13,2,·,
Cc1ccc(COn2c(-c3ccc(Cl)cc3)nc3ccc([N+](=O)[O-])cc32)cc1,8,0,23,-24,53,·,
c1ccc(-n2ncc3c(NC4CCCCCC4)ncnc32)cc1,·,1,·,-7,96*,21,
CCCN(Cc1cc2ccc(C)cc2[nH]c1=O)C(=O)c1ccccn1,14,1,20,-20,96*,69*,Diaphorase 10uM=50*;Diaphorase 30uM=50*
SMILES,G6PDH CS,HKDC1 inh,Diaphorase inh,Tb hexokinase,PfG6PD inh,PfG6PD confirm,others
Cc1ccccc1OCC(=O)NCC(=O)N/N=C/c1cccc([N+](=O)[O-])c1,4,·,-4,-1,·,·,
O=C(NCCO)c1ccc2nc(-c3ccco3)c(-c3ccco3)nc2c1,29,17,52*,8,72*,19,
O=C(CSc1cccc2cccnc12)N/N=C/c1ccc(O)cc1,·,2,·,-33,41,·,
Cc1cccc(NC2=C(NC(=O)c3ccccc3)C(=O)c3ccccc3C2=O)c1,-18,10,34,-16,83*,69*,Diaphorase 10uM=41;Diaphorase 30uM=41
COc1ccc(NC(=O)C2C(=O)N(C)C3(C)CC2c2ccccc2O3)cc1 (centres undefined),2,-1,6,2,8,·,
COc1ccc(N2CCN(CC(=O)Nc3ccc(C)cc3Br)CC2)cc1,·,4,·,·,-9,·,
COc1ccc2nc3cc(Cl)ccc3c(Nc3ccc(O)c(CN4CCN(C)CC4)c3)c2c1,·,7,·,·,109*,45*,Diaphorase 10uM=33;Diaphorase 30uM=40
COc1cc(NS(=O)(=O)c2cc3[nH]c(=O)c(=O)[nH]c3cc2C)cc(OC)c1OC,·,17,·,·,63*,0,
Oc1c(Cl)cc(Cl)cc1/C=N/NC(=S)NC1CC2C=CC1C2 (centres undefined),·,-18,·,-9,-44,·,
O=C(O)COn1c(-c2ccc(Cl)cc2)nc2ccc(Cl)cc21,6,-4,6,-2,60*,36,
c1ccc(-c2nc3cc4ccccc4cc3[nH]2)nc1,-38,7,5,-40,89*,37,
CN(C(=O)COC(=O)c1cccc(F)c1)c1ccccc1,·,-4,·,·,4,·,
COC(=O)CCC(=O)OC1(C)C(=O)C=C2C=C(C3CC3)N(c3ccccc3)C=C2C1=O (centres undefined),·,16,·,-47,66*,37,
COc1cc(OC)cc(-c2c(-c3cccs3)c3cc(-c4ccc5cc[nH]c5c4)ccc3n2C)c1,·,2,·,·,-7,·,
CN(C)S(=O)(=O)c1cccc(-n2sc3ccccc3c2=O)c1,8,4,23,86*,115*,111*,Diaphorase 10uM=-25;Diaphorase 30uM=-24
Cc1cc(C(=O)O)ccc1-n1c(C)cc(C=C2C(=O)c3ccccc3C2=O)c1C,0,2,29,-11,80*,47*,Diaphorase 10uM=60*;Diaphorase 30uM=41
CCc1ccc(NC(=O)Nc2cc(C(=O)NCC3CCCO3)ccc2N2CC3CC(C2)c2cccc(=O)n2C3)cc1 (centres undefined),·,-3,·,·,4,·,
